Where two headings read alike, the source gives them in different places.
How the values were obtained:
[1] = assay type: in vivo, human; settings: for Ratio of geometric means (treatment A/B; 90% CI) of AUC0‐t / Ratio of geometric means (treatment A/B; 90% CI) of AUC0‐∞ / Ratio of geometric means (treatment A/B; 90% CI) of Cmax: FDC‐2 vs free combination (EU‐sourced tadalafil); for CVw of AUC0‐t / CVw of AUC0‐∞ / CVw of Cmax: FDC‐2 vs free combination, intrasubject coefficient of variation; for Cmax: Treatment A FDC (FDC‐2, 10 mg/40 mg), single dose, fasted, healthy subjects; for Cmax / half-life: geometric mean (95% CI)
How it was run: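 Healthy subjects randomized to A/B or B/A. Single oral dose: 10 mg/40 mg FDC, or macitentan 10 mg plus 2 × 20 mg EU-sourced tadalafil. Fasted ≥10 h pre- to 4 h post-dose. Blood (K3EDTA) from predose to 216 h; spun ~1500 g, 10 min, 4 ± 2°C; stored ≤ −75°C, light-protected. LC-MS/MS with isotope-labelled standards. Geometric mean ratios (90% CI) and CVw from mixed-effects model.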

[2] = Study AC‐077‐101: safety and tolerability evaluation; assay type: in vivo, human; settings: both studies AC‐077‐101 and AC‐077‐103; administered as FDC product or as a free combination
[3] = assay type: in vivo, human; settings: for CVw of AUC0‐t / CVw of AUC0‐∞ / CVw of Cmax: intrasubject coefficient of variation; for Tmax: median (range)
How it was run: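 Healthy subjects; randomized crossover; single oral fasted dose of the 10 mg/40 mg macitentan/tadalafil FDC vs a free combination with US-sourced tadalafil; evaluated per group. Fluids withheld 1 h pre- to 1 h post-dose; observation 216–288 h. Macitentan/ACT-132577 by LC-MS/MS after acetonitrile/ethanol protein precipitation; tadalafil by LC-MS/MS after tert-butyl methyl ether extraction. Geometric mean ratios with 90% CI and intrasubject variability from a mixed-effects model.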

[4] = Stability in human plasma samples; assay type: physicochemical
[5] = Treatment B free combination (EU‐sourced tadalafil), median (range)
[6] = human, plasma, oral, t1/2, Treatment A FDC (FDC‐2)
[7] = human, plasma, oral, t1/2, Treatment B free combination (EU‐sourced tadalafil)
[8] = Group 1, FDC‐1 vs free combination (US‐sourced tadalafil)
[9] = Group 1, FDC‐1 vs free combination
[10] = Group 2, FDC‐2 vs free combination (US‐sourced tadalafil)
[11] = Group 2, FDC‐2 vs free combination
[12] = human, plasma, oral, Group 1, Treatment A FDC‐1 (macitentan/tadalafil 10 mg/40 mg), single dose, fasted, healthy subjects, geometric mean (95% CI)
[13] = human, plasma, oral, Group 2, Treatment B free combination (US‐sourced tadalafil), geometric mean (95% CI)
[14] = human, plasma, oral, t1/2, Group 2, Treatment A FDC‐2, geometric mean (95% CI)
[15] = human, plasma, oral, t1/2, Group 2, Treatment B free combination (US‐sourced tadalafil), geometric mean (95% CI)
[16] = human, plasma, oral, tmax, Group 1, Treatment A FDC‐1
[17] = human, plasma, oral, tmax, Group 1, Treatment B free combination (US‐sourced tadalafil)
[18] = human, plasma, oral, tmax, Group 2, Treatment A FDC‐2
[19] = human, plasma, oral, tmax, Group 2, Treatment B free combination (US‐sourced tadalafil)

## CN1CC(=O)N2[C@H](c3ccc4c(c3)OCO4)c3[nH]c4ccccc4c3C[C@@H]2C1=O [Tadalafil, tadalafil]
[1]
  Ratio of geometric means (treatment A/B; 90% CI) of AUC0‐t: 1.0040 (0.9584, 1.0517)
  Ratio of geometric means (treatment A/B; 90% CI) of AUC0‐∞: 1.0047 (0.9591, 1.0525)
  Ratio of geometric means (treatment A/B; 90% CI) of Cmax: 0.9015 (0.8413, 0.9661)
  CVw of AUC0‐t: 11.35%
  CVw of AUC0‐∞: 11.34%
  CVw of Cmax: 16.96%
[1]; [5]
  Tmax: 1.75 (1.0–5.0) h
[1]; human, plasma, oral
  Cmax: 539 ng/mL
[1]; [6]
  half-life: 23.3 h
[1]; [7]
  half-life: 22.6 h
[1]; human, plasma, oral, tmax, Treatment A FDC (FDC‐2), median (range)
  Tmax: 2 h
[2]
  tolerability: well tolerated
[3]; FDC‐1 vs free combination, bioequivalence limits 0.8000–1.2500
  lower bound of the 90% CI of the geometric mean ratio of Cmax: 0.7167
[3]; Group 1
  AUC lower after FDC‐1 than after free combination: ~8%
  Cmax lower after FDC‐1 than after free combination: approximately 24%
[3]; [8]
  Geometric means ratio (treatment A/B; 90% CI) of AUC0‐t: 0.9151 (0.8687, 0.9639)
  Geometric means ratio (treatment A/B; 90% CI) of AUC0‐∞: 0.9172 (0.8707, 0.9662)
  Geometric means ratio (treatment A/B; 90% CI) of Cmax: 0.7588 (0.7167, 0.8034)
[3]; [9]
  CVw of AUC0‐t: 16.71%
  CVw of AUC0‐∞: 16.70%
  CVw of Cmax: 18.38%
[3]; Group 1, Treatment B free combination (US‐sourced tadalafil), geometric mean (95% CI)
  t1/2: 18.066 (16.472, 19.815) h
[3]; Group 1, Treatment B free combination (US‐sourced tadalafil)
  Tmax: 3.00 (1.0–5.0) h
[3]; [10]
  Geometric means ratio (treatment A/B; 90% CI) of AUC0‐t: 0.9764 (0.9293, 1.0259)
  Geometric means ratio (treatment A/B; 90% CI) of AUC0‐∞: 0.9765 (0.9293, 1.0260)
  Geometric means ratio (treatment A/B; 90% CI) of Cmax: 0.9576 (0.9063, 1.0118)
[3]; [11]
  CVw of AUC0‐t: 16.01%
  CVw of AUC0‐∞: 16.02%
  CVw of Cmax: 17.86%
[3]; [12]
  Cmax: 385 ng/mL
[3]; [13]
  Cmax: 490 ng/mL
[3]; human, plasma, oral, t1/2, Group 1, Treatment A FDC‐1, geometric mean (95% CI)
  half-life: 18.4 h
[3]; [14]
  half-life: 18.1 h
[3]; [15]
  half-life: 18.5 h
[3]; [16]
  Tmax: 4 h
[3]; [17]
  Tmax: ~3 h
[3]; [18]
  Tmax: 3 h
[3]; [19]
  Tmax: 3 h
[4]
  stability in plasma samples at room‐temperature: at least 6 hours
  stability in plasma samples, freeze/thaw cycles: ≥ 3 freeze/thaw cycles

## NS(=O)(=O)Nc1ncnc(OCCOc2ncc(Br)cn2)c1-c1ccc(Br)cc1 [ACT‐132577]
[1]
  Ratio of geometric means (treatment A/B; 90% CI) of AUC0‐t: 0.9970 (0.9651, 1.0300)
  Ratio of geometric means (treatment A/B; 90% CI) of AUC0‐∞: 0.9936 (0.9619, 1.0264)
  Ratio of geometric means (treatment A/B; 90% CI) of Cmax: 1.0198 (0.9819, 1.0591)
  CVw of AUC0‐t: 7.93%
  CVw of AUC0‐∞: 7.91%
  CVw of Cmax: 9.24%
[1]; [5]
  Tmax: 48.00 (24.0–72.1) h
[1]; human, plasma, oral
  Tmax: 48 h
  Cmax: 163 ng/mL
[1]; [6]
  half-life: 49.4 h
[1]; [7]
  half-life: 50.4 h
[3]; [8]
  Geometric means ratio (treatment A/B; 90% CI) of AUC0‐t: 0.9826(0.9550, 1.0110)
  Geometric means ratio (treatment A/B; 90% CI) of AUC0‐∞: 0.9836(0.9572, 1.0107)
  Geometric means ratio (treatment A/B; 90% CI) of Cmax: 0.9935 (0.9616, 1.0264)
[3]; [9]
  CVw of AUC0‐t: 9.03%
  CVw of AUC0‐∞: 8.61%
  CVw of Cmax: 10.32%
[3]; Group 2
  AUC higher after FDC‐2 than after free combination: ~9%
  Cmax higher after FDC‐2 than after free combination: approximately 10%
[3]; [10]
  Geometric means ratio (treatment A/B; 90% CI) of AUC0‐t: 1.0925 (1.0545, 1.1319)
  Geometric means ratio (treatment A/B; 90% CI) of AUC0‐∞: 1.0884 (1.0502, 1.1281)
  Geometric means ratio (treatment A/B; 90% CI) of Cmax: 1.0983 (1.0470, 1.1520)
[3]; [11]
  CVw of AUC0‐t: 11.20%
  CVw of AUC0‐∞: 11.31%
  CVw of Cmax: 15.15%
[3]; [12]
  Cmax: 158 ng/mL
[3]; [13]
  Cmax: 150 ng/mL
[3]; human, plasma, oral, t1/2, Group 1, Treatment B free combination (US‐sourced tadalafil), geometric mean (95% CI)
  half-life: 48.5 h
[3]; [14]
  half-life: 50.5 h
[3]; [15]
  half-life: 50.3 h
[3]; [16]
  Tmax: 48 h
[3]; [17]
  Tmax: 48 h
[3]; [18]
  Tmax: 48 h
[3]; [19]
  Tmax: 48 h
[4]
  stability in plasma samples at room‐temperature: at least 3 days
  stability in plasma samples, freeze/thaw cycles: at least 3 freeze/thaw cycles
  stability in plasma samples, storage at −20°C: ≥ 36 months
